Data on 17 compounds can be found in ChEMBL document CHEMBL1154177, “Special ergolines are highly selective, potent antagonists of the chemokine receptor CXCR3: discovery, characterization and preliminary SAR of a promising lead” (Bioorg Med Chem Lett, 2009).

Values after ≈ are worked out from the molar mass of the structure shown. Where only a bound is given, the exact number is not on record here.

The target of one data set is D(4) dopamine receptor (Homo sapiens, UniProt P21917). Description: Inhibition of dopamine D4.4 receptor.
Data set [1] deals with 5-hydroxytryptamine receptor 7 (Homo sapiens, UniProt P34969). Description: Inhibition of 5HT7 receptor.
In data set [2] the target is Alpha-2C adrenergic receptor (Homo sapiens, UniProt P18825). Description: Inhibition of adrenergic Alpha-2C receptor.
In the next data set the target is D(3) dopamine receptor (Homo sapiens, UniProt P35462). Description: Inhibition of dopamine D3 receptor.
Data set [3] has as its target 5-hydroxytryptamine receptor 2A (Homo sapiens, UniProt P28223). Put plainly: Inhibition of 5HT2A receptor.
The target in data set [4] is 5-hydroxytryptamine receptor 2B (Homo sapiens, UniProt P41595). Put plainly: Inhibition of 5HT2B receptor.
Another data set has as its target D(2) dopamine receptor (Homo sapiens, UniProt P14416). Put plainly: Inhibition of dopamine D2 receptor.
The target in data set [5] is 5-hydroxytryptamine receptor 2C (Homo sapiens, UniProt P28335). Put plainly: Inhibition of 5HT2C receptor.
For the next data set, the target named is D(1A) dopamine receptor (Homo sapiens, UniProt P21728). Description: Inhibition of dopamine D1 receptor.
Data set [6] has as its target 5-hydroxytryptamine receptor 6 (Homo sapiens, UniProt P50406). Put plainly: Inhibition of 5HT6 receptor.
In data set [7] the target is Alpha-2A adrenergic receptor (Homo sapiens, UniProt P08913). Description: Inhibition of adrenergic alpha2A receptor.
Data set [8] concerns the target T1, C-X-C chemokine receptor type 3 (Homo sapiens, UniProt P49682).
T1 sequence (P49682 whole entry): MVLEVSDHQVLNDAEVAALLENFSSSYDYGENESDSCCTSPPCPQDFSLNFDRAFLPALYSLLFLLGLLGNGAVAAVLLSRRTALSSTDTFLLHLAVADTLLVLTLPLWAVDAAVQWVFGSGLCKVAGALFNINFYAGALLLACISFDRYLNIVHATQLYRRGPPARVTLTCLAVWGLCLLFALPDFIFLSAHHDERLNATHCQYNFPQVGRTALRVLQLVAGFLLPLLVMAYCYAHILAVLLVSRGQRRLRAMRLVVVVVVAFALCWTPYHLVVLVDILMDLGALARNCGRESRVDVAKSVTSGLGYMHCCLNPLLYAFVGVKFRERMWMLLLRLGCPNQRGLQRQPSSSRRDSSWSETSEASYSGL
Description: Displacement of [125I]I-TAC from human CXCR3 expressed in CHO cells by scintillation proximity assay. It counts as cell-based. The method, boiled down:
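Membranes came from CHO cells transfected with human CXCR3. Serial dilutions of inhibitor were incubated for 2 h at room temperature with 125I-labelled I-TAC (CXCL11), the membranes and WGA-coated PVT beads. Binding was read by scintillation proximity.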

Data set [9] has as its target Beta-1 adrenergic receptor (Homo sapiens, UniProt P08588). Put plainly: Inhibition of adrenergic beta-1 receptor.
A short description of data set [10]: Inhibition of adrenergic alpha1 receptor.
The target in data set [11] is T1, C-X-C chemokine receptor type 3. Put plainly: Antagonist activity at human CXCR3 expressed in L1.2 cells assessed as inhibition of I-TAC-induced Ca2+ mobilization by FLIPR assay. In kind it is functional, cell-based. The method, boiled down:
(§1)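 CXCR3-transfected L1.2 mouse pre-B cells were loaded with Fluo-4 and washed. They were pre-incubated with inhibitor for 2 h at room temperature, then stimulated with I-TAC. The transient rise in intracellular Ca2+ was read on a FLIPR.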

Data set [12] can be described thus: Solubility in pH 1.0 buffer. In kind it is physicochemical.
Data set [13] can be described thus: Fraction unbound in rat. In kind it is ADME, organism-based. To be noted: in vivo.
Data set [14] can be described thus: Fraction unbound in human. In kind it is ADME, organism-based. To be noted: in vivo.
The next data set addresses Cytochrome P450 1A2 (Homo sapiens, UniProt P05177). Put plainly: Inhibition of CYP1A2. It counts as ADME.
For data set [15], the target named is T2, C-X-C chemokine receptor type 3 (Mus musculus, UniProt O88410). Description: Antagonist activity at mouse CXCR3 expressed in L1.2 cells assessed as inhibition of I-TAC-induced Ca2+ mobilization by FLIPR assay. In kind it is functional, cell-based. The method, boiled down: as §1
Data set [16] can be described thus: Solubility in pH 6.8 buffer. In kind it is physicochemical.
Data set [17] deals with Voltage-gated inwardly rectifying potassium channel KCNH2 (Homo sapiens, UniProt Q12809). Description: Inhibition of human ERG.
The target in data set [18] is 5-hydroxytryptamine receptor 1A (Homo sapiens, UniProt P08908). Description: Inhibition of 5HT1A receptor.
Data set [19] has as its target T2, C-X-C chemokine receptor type 3. Put plainly: Displacement of [125I]I-TAC from mouse CXCR3 expressed in CHO cells by scintillation proximity assay. It counts as cell-based.
The target in another data set is Cytochrome P450 3A4 (Homo sapiens, UniProt P08684). Put plainly: Inhibition of CYP3A4. It counts as ADME.
Data set [20] in a line: Lipophilicity, log P of the compound. It counts as physicochemical. To be noted: octanol/water.
The next data set concerns the target Cytochrome P450 2D6 (Homo sapiens, UniProt P10635). Put plainly: Inhibition of CYP2D6. In kind it is ADME.
Another data set addresses Cytochrome P450 2C19 (Homo sapiens, UniProt P33261). Put plainly: Inhibition of CYP2C19. It counts as ADME.
The target of the next data set is Cytochrome P450 2C9 (Homo sapiens, UniProt P11712). Put plainly: Inhibition of CYP2C9. In kind it is ADME.

Sequence of 5-hydroxytryptamine receptor 7 (P34969 whole entry): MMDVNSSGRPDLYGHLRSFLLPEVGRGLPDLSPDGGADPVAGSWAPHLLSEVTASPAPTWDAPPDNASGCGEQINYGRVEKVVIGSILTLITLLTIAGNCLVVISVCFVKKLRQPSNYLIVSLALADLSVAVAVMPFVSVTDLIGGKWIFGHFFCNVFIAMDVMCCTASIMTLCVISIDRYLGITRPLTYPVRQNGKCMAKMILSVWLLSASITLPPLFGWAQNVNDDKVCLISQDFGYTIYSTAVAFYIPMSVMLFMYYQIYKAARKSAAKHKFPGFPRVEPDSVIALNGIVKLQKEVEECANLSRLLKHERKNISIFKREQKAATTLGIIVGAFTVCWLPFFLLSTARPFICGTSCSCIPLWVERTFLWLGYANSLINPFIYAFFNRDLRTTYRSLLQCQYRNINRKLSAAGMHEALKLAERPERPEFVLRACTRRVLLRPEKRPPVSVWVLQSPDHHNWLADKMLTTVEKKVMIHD
Sequence of 5-hydroxytryptamine receptor 2C (P28335 whole entry): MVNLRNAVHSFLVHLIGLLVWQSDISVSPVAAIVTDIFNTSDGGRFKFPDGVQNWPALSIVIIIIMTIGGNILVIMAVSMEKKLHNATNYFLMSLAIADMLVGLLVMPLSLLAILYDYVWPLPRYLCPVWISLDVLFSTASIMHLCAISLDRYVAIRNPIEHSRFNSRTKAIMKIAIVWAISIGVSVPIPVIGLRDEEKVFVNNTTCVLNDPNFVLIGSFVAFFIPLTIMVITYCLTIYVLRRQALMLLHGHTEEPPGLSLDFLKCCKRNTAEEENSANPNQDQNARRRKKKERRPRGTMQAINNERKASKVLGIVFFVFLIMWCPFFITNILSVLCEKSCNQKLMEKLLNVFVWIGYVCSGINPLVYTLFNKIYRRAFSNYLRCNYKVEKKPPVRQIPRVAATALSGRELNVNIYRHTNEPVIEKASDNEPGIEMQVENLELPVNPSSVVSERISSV
Sequence of D(1A) dopamine receptor (P21728 whole entry): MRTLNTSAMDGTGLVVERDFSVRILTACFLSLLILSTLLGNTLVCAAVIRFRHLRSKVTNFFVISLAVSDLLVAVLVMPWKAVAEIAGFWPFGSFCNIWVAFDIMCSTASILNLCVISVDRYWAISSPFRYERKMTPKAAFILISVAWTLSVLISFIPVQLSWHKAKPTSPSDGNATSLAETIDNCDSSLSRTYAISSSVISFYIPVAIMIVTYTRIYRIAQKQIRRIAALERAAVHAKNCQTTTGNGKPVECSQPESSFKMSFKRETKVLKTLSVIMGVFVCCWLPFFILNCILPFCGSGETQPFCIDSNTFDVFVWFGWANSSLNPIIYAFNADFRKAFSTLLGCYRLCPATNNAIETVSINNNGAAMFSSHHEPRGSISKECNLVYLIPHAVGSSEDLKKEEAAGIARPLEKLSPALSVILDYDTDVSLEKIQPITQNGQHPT
T2 sequence (O88410 whole entry): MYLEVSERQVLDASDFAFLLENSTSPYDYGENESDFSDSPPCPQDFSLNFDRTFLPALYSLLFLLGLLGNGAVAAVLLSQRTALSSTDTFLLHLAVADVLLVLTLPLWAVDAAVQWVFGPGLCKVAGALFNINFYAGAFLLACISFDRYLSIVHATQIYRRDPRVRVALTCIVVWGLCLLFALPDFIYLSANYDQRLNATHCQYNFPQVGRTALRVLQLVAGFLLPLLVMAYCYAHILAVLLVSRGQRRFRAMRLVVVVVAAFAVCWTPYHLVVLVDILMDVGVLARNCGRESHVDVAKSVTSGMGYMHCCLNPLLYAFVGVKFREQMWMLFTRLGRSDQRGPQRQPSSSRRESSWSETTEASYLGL
Sequence of D(4) dopamine receptor (P21917 whole entry): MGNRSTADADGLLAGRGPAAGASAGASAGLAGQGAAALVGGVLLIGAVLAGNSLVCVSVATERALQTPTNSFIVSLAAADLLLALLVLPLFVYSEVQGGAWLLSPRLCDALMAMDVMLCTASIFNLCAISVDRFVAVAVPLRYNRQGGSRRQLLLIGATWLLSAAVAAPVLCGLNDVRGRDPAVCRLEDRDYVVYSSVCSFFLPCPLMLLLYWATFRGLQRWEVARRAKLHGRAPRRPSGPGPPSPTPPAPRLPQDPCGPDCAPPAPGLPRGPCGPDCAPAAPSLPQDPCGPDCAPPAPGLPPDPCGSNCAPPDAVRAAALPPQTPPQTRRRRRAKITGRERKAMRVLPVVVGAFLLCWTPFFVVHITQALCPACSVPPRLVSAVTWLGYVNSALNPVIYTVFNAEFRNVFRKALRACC
Sequence of D(3) dopamine receptor (P35462 whole entry): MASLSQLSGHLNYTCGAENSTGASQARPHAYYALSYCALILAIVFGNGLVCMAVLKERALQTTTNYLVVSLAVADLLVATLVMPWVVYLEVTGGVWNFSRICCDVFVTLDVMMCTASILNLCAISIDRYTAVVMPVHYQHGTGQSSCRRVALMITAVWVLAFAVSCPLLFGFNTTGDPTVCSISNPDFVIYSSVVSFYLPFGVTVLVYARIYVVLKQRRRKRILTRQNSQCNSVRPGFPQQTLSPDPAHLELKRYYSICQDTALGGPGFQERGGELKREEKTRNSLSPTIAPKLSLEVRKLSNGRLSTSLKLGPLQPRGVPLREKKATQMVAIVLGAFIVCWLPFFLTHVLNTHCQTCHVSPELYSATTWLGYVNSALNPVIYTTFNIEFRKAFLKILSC
Sequence of Beta-1 adrenergic receptor (P08588 whole entry): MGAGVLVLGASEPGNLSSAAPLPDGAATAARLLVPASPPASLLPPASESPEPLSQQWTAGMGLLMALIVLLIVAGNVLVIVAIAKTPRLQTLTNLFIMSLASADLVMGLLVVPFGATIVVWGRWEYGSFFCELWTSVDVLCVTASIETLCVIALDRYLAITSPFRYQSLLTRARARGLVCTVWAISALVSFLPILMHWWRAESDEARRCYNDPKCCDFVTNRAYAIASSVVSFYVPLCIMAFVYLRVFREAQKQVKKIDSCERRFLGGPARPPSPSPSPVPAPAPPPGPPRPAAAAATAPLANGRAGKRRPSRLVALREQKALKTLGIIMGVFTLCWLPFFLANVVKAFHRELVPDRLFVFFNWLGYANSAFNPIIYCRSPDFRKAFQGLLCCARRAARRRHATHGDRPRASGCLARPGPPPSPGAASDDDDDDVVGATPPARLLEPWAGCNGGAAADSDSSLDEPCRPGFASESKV
Sequence of Alpha-2C adrenergic receptor (P18825 whole entry): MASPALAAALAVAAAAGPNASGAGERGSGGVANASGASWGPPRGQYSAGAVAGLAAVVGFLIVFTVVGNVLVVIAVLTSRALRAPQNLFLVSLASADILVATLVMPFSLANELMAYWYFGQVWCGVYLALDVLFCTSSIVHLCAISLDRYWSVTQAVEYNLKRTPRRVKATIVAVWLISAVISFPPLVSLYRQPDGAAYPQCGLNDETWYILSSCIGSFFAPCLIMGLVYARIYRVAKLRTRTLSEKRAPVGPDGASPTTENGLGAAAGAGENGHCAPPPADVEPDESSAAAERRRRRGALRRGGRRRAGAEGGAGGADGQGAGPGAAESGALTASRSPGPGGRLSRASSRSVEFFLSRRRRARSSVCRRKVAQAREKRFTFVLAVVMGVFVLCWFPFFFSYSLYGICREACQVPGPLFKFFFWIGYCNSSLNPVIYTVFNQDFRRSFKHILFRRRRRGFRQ
Sequence of Alpha-2A adrenergic receptor (P08913 whole entry): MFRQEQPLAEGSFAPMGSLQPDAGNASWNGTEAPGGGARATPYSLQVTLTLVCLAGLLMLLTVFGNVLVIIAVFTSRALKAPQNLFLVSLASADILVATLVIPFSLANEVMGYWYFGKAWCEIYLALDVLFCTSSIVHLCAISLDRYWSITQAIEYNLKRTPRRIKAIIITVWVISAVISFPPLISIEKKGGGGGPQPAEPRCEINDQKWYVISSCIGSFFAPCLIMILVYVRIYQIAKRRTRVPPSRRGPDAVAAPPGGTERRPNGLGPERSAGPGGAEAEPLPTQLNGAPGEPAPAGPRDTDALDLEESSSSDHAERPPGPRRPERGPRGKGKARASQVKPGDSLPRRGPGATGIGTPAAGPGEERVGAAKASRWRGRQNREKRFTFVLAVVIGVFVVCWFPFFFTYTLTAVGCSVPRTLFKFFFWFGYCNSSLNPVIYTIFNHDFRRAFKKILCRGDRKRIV
Sequence of D(2) dopamine receptor (P14416 whole entry): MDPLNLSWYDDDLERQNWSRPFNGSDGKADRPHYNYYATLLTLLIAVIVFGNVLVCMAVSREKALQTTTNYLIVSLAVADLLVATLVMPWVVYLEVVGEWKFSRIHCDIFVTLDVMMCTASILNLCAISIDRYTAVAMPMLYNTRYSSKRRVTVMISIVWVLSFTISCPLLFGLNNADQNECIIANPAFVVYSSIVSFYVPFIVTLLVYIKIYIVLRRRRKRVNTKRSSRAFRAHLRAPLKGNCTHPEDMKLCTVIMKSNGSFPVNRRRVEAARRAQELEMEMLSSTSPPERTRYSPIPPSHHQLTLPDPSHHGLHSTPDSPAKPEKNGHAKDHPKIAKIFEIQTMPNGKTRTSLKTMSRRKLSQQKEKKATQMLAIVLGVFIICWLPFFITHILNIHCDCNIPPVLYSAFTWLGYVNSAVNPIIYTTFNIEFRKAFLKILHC
Sequence of 5-hydroxytryptamine receptor 2B (P41595 whole entry): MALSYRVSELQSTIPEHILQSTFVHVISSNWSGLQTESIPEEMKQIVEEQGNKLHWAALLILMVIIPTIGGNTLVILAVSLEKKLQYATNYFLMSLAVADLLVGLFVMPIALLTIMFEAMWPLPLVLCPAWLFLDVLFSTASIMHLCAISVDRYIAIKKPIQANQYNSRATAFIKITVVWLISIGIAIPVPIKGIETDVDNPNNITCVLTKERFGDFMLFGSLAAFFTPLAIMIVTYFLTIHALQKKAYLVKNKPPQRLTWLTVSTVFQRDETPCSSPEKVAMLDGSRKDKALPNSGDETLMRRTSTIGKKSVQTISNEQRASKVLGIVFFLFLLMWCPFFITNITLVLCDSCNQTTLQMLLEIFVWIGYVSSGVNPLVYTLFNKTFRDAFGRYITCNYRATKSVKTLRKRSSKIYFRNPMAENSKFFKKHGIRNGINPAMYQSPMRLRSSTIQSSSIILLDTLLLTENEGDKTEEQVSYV

Consider `CCN(CC)C(=O)[C@@H]1C=C2c3cccc4[nH]cc(c34)C[C@H]2NC1`, for which the IC50 was above 10 µM at D(4) dopamine receptor; 0.143 µM in data set [1]; above 10 µM in data set [2]; above 10 µM at D(3) dopamine receptor; 0.006 µM in data set [3]; 0.054 µM in [4]. Further, the IC50 is above 10 µM at D(2) dopamine receptor; 1.29 µM in data set [5]; above 10 µM against D(1A) dopamine receptor; 0.016 µM in data set [6]; above 10 µM in data set [7]; above 10 µM in data set [8]. Besides, the IC50 in data set [9] and in data set [10] was above 10 µM each time.
Take `CCN(CC)C(=O)[C@@H]1C=C2c3cccc4[nH]cc(c34)C[C@H]2N(C(=O)Nc2ccncc2)C1`: the IC50 came to 6.8 µM in [11] and 2 µM in data set [8].
Taken in the same sequence, the figures for `CCN(CC)C(=O)[C@@H]1C=C2c3cccc4[nH]cc(c34)C[C@H]2N(C(=O)Nc2cccnc2)C1` were 0.067 µM and 0.285 µM.
For `CCN(CC)C(=O)[C@@H]1C=C2c3cccc4[nH]cc(c34)C[C@H]2N(C(=O)Oc2ccccc2)C1` the same measures were 0.809 µM and 0.803 µM.
Taken in the same sequence, the figures for `CCN(CC)C(=O)[C@@H]1C=C2c3cccc4c3c(cn4C)C[C@H]2N(C(=O)Nc2ccccc2)C1` were 0.06 µM and 0.22 µM.
With `CCN(CC)C(=O)[C@@H]1C=C2c3cccc4[nH]cc(c34)C[C@H]2N(C(=O)NC2CCCCC2)C1`, the IC50 worked out at 0.078 µM in data set [11] and 0.179 µM in [8].
With `CCN(CC)C(=O)[C@@H]1C=C2c3cccc4c3c(cn4Cc3ccccc3)C[C@H]2N(C(=O)Nc2ccccc2)C1`, the IC50 in data set [11] stood at 0.51 µM; in [8], 0.59 µM.
Turning to `CCN(CC)C(=O)[C@@H]1C=C2c3cccc4[nH]cc(c34)C[C@H]2N(C(=O)Nc2ccc(C)cc2)C1`, the concentration for half-maximal inhibition (IC50) was found to be 0.1 µM in [11] and 0.313 µM in data set [8].
Taken in the same sequence, the figures for `CCN(CC)C(=O)[C@@H]1C=C2c3cccc4[nH]cc(c34)C[C@H]2N(C(=O)Nc2ccccn2)C1` were 0.062 µM and 0.428 µM.
As to `CCN(CC)C(=O)[C@@H]1CC2c3cccc4[nH]cc(c34)C[C@H]2N(C(=O)Nc2ccccc2)C1` (some centres not stated), the IC50 in [11] turned out to be 1.93 µM; in data set [8], 5.3 µM.
For `CCN(CC)C[C@@H]1C=C2c3cccc4[nH]cc(c34)C[C@H]2N(C(=O)Nc2ccccc2)C1` the same measures were above 10 µM and above 10 µM.
Taken in the same sequence, the figures for `CCN(CC)C(=O)[C@@H]1C=C2c3cccc4[nH]cc(c34)C[C@H]2N(C(=O)N(C)c2ccccc2)C1` were above 10 µM and above 10 µM.
Taken in the same sequence, the figures for `CCN(CC)C(=O)[C@@H]1C=C2c3cccc4[nH]cc(c34)C[C@H]2N(C(=O)Nc2cc(OC)c(OC)c(OC)c2)C1` were 0.564 µM and 3.05 µM.
Consider `CCN(CC)C(=O)[C@@H]1C=C2c3cccc4[nH]cc(c34)C[C@H]2N(C(=O)Nc2ccccc2C)C1`, for which the IC50 in [11] stood at 0.028 µM; in [8], 0.146 µM.
For `CCN(CC)C(=O)[C@@H]1C=C2c3cccc4[nH]cc(c34)C[C@H]2N(C(=O)Nc2cccc(C)c2)C1` the same measures were 0.045 µM and 0.231 µM.
As for `CCN(CC)C(=O)[C@H]1C=C2c3cccc4[nH]cc(c34)C[C@H]2N(C(=O)Nc2ccccc2)C1`, in data set [8], the IC50 is above 10 µM.
As for `CCN(CC)C(=O)[C@@H]1C=C2c3cccc4[nH]cc(c34)C[C@H]2N(C(=O)Nc2ccccc2)C1`, the IC50 against D(4) dopamine receptor is 2.65 µM; in data set [1] it was above 10 µM; in data set [2], 0.215 µM; against D(3) dopamine receptor, 0.66 µM; in [3], 0.75 µM; in data set [4], 2.47 µM. Besides, the IC50 against D(2) dopamine receptor is 1.59 µM; against Cytochrome P450 1A2, above 10 µM; in data set [5] it was above 10 µM; in data set [15], 0.03 µM; against D(1A) dopamine receptor it was 4.9 µM; in data set [11], 0.018 µM. The IC50 is above 30 µM in data set [17]; 3.6 µM in data set [18]; 9.58 µM in [6]; 0.2 µM in data set [19]; above 10 µM against Cytochrome P450 3A4; 1.93 µM in data set [7]. For the same compound, the IC50 at Cytochrome P450 2D6 is above 10 µM; on Cytochrome P450 2C19, above 10 µM; in [8] it was 0.054 µM; at Cytochrome P450 2C9, above 10 µM; in data set [9] it was 5.76 µM; in [10], 4.03 µM. For the same compound, the solubility in [12] and in data set [16] was 5 µg/mL (≈ 11.7 µM) throughout. For the same compound, the fraction unbound in data set [13] stood at 0.02; in [14] it was 0.01. The logP in [20] turned out to be 4.2.
